Entries after “also recorded” stand apart in the source; their conditions may differ. Where a SMILES comes first, the peptide text is derived from it. Bridges are numbered along the chain shown (N, C = ends). Roman numbers before positions name the chains, in order. Side-chain parts run from the residue outwards. [ ]: non-standard residue; d: D form. The star is where a group is joined. X1 = CN(C)c1ccc2c(-c3ccc(C(=O)*)cc3C(=O)[O-])c3ccc(=[N+](C)C)cc-3oc2c1; Biotin = O=C1N[C@H]2[C@H](CS[C@H]2CCCCC(=O)*)N1; PEG4 = NCCOCCOCCOCCOCCC(=O)O; Alloc = C=CCOC(=O)*; βAla = NCCC(=O)O
Key:
[1] = tested on: recombinant mKlotho; assay: Pull-down of recombinant mKlotho from CaSki cell lysate; type: binding, mouse
Summary of the method: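 Recombinant mouse Klotho was spiked into lysate of CaSki cells (human cervical cancer line, minimal endogenous Klotho) at a final 100 nM. It was pulled down with biotinylated peptide. For self-competition, unlabeled peptide or scrambled control was added to the lysate. Klotho identity was checked against a KM2076 antibody pull-down by band size. Pull-down was quantified (n=2), with ANOVA.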

[2] = tested on: MDM2; assay: Direct binding by BLI, MDM2; conditions: KB2-Biotin immobilized on streptavidin tips; MDM2 7.8-1000 nM; n=2
[3] = tested on: 12CA5; assay: Direct binding by BLI, 12CA5; conditions: KB2-Biotin immobilized on streptavidin tips; 12CA5 7.8-1000 nM; n=2
[4] = tested on: endogenous hKlotho; assay: Pull-down of endogenous hKlotho from HK-2 cell lysate; type: binding, human; conditions: probe 200 nM; 300 μg total protein; 30 min room temperature; western blot; n=2
[5] = tested on: endogenous total hKlotho in HK-2 cells; assay: Fluorescence microscopy imaging of fixed HK-2 cells; type: cell-based, human; conditions: HK-2 cells transfected with KL siRNA, KB2-TAMRA 500 nM; n=5
Summary of the method: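 HK-2 cells were left untransfected, mock-transfected, or transfected with a pooled KL siRNA using RNAiMAX. They were then co-treated with TAMRA-labelled peptide (500 nM) plus WGA Alexa Fluor 350 membrane stain and fixed after treatment. Imaging used ex/em 542/597 nm for TAMRA and 390/435 nm for WGA. Normalised integrated fluorescence was quantified (n=5), with ANOVA.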

[6] = tested on: Klotho-deficient CaSki cells; assay: Fluorescence microscopy imaging of CaSki cells; type: cell-based, human; conditions: KB2-TAMRA 500 nM, 5 min; fixation after treatment
[7] = tested on: HK-2 cells; assay: Co-localization with nucleus dye DAPI in HK-2 cells; type: cell-based, human; conditions: KB2-TAMRA 500 nM 5 min or antibody overnight, DAPI stain
Summary of the method: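 HK-2 cells labelled with fluorescent peptide probe at 500 nM for 5 min, or with anti-Klotho antibody KM2076 (overnight incubation, then permeabilisation and secondary antibody). Nuclei stained with DAPI. Co-localisation of the DAPI signal with the probe or antibody signal was quantified as a Pearson correlation coefficient.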

C=CCOC(=O)NCCCC[C@H](NC(=O)CCNC(=O)[C@H](CCCCNC(=O)[C@H](C)NC(=O)[C@H](CCCNC(=N)N)NC(=O)[C@H](C)NC(=O)[C@H](CCCNC(=N)N)NC(=O)[C@@H]1CCCN1C(=O)[C@H](CCCNC(=N)N)NC(=O)[C@@H](NC(=O)[C@@H](NC(=O)CNC(=O)[C@H](CC(C)C)NC(=O)[C@@H]1CCCN1C(=O)[C@H](CC(=O)O)NC(=O)[C@H](CO)NC(=O)[C@H](C)NC(=O)[C@H](CCSC)NC(=O)[C@@H]1CCCN1)C(C)C)C(C)C)NC(=O)[C@H](C)NC(=O)[C@H](CCCNC(=N)N)NC(=O)[C@H](C)NC(=O)[C@H](CCCNC(=N)N)NC(=O)[C@@H]1CCCN1C(=O)[C@H](CCCNC(=N)N)NC(=O)[C@@H](NC(=O)[C@@H](NC(=O)CNC(=O)[C@H](CC(C)C)NC(=O)[C@@H]1CCCN1C(=O)[C@H](CC(=O)O)NC(=O)[C@H](CO)NC(=O)[C@H](C)NC(=O)[C@H](CCSC)NC(=O)[C@@H]1CCCN1)C(C)C)C(C)C)C(N)=O [KB2] (I: H-PMASDPLGVVRPRARAK[βAla]K(Alloc)-NH2 / II: H-PMASDPLGVVRPRARA; amide I:17-II:C)
competition of mKlotho pull-down by KB2-Biotin ([1]; unlabeled peptide pre-incubated 15 min in lysate before KB2-Biotin, n=2): competed off

CSCC[C@H](NC(=O)[C@@H]1CCCN1C(C)=O)C(=O)N[C@@H](C)C(=O)N[C@@H](CO)C(=O)N[C@@H](CC(=O)O)C(=O)N1CCC[C@H]1C(=O)N[C@@H](CC(C)C)C(=O)NCC(=O)N[C@H](C(=O)N[C@H](C(=O)N[C@@H](CCCNC(=N)N)C(=O)N1CCC[C@H]1C(=O)N[C@@H](CCCNC(=N)N)C(=O)N[C@@H](C)C(=O)N[C@@H](CCCNC(=N)N)C(=O)N[C@@H](C)C(=O)NCCCC[C@H](NC(=O)[C@H](C)NC(=O)[C@H](CCCNC(=N)N)NC(=O)[C@H](C)NC(=O)[C@H](CCCNC(=N)N)NC(=O)[C@@H]1CCCN1C(=O)[C@H](CCCNC(=N)N)NC(=O)[C@@H](NC(=O)[C@@H](NC(=O)CNC(=O)[C@H](CC(C)C)NC(=O)[C@@H]1CCCN1C(=O)[C@H](CC(=O)O)NC(=O)[C@H](CO)NC(=O)[C@H](C)NC(=O)[C@H](CCSC)NC(=O)[C@@H]1CCCN1C(C)=O)C(C)C)C(C)C)C(=O)NCCC(=O)N[C@@H](CCCCNC(=O)CCOCCOCCOCCOCCNC(=O)CCCC[C@@H]1SC[C@@H]2NC(=O)N[C@@H]21)C(N)=O)C(C)C)C(C)C [KB2-Biotin] (I: Ac-PMASDPLGVVRPRARAK[βAla]K([PEG4-Biotin])-NH2 / II: Ac-PMASDPLGVVRPRARA; amide I:17-II:C; N-terminus assumed)
association to MDM2 (in words) [2]: no association
association to 12CA5 (in words) [3]: no association
selectivity of pull-down (silver stain) ([1]; pull-down eluents, probe 200 nM, CaSki lysate with mKlotho 0.1 μM): only significantly enriched protein
enrichment of endogenous hKlotho from HK-2 cell lysate [4]: enriched hKlotho; also recorded: significantly enriched

CSCC[C@H](NC(=O)[C@@H]1CCCN1C(C)=O)C(=O)N[C@@H](C)C(=O)N[C@@H](CO)C(=O)N[C@@H](CC(=O)O)C(=O)N1CCC[C@H]1C(=O)N[C@@H](CC(C)C)C(=O)NCC(=O)N[C@H](C(=O)N[C@H](C(=O)N[C@@H](CCCNC(=N)N)C(=O)N1CCC[C@H]1C(=O)N[C@@H](CCCNC(=N)N)C(=O)N[C@@H](C)C(=O)N[C@@H](CCCNC(=N)N)C(=O)N[C@@H](C)C(=O)NCCCC[C@H](NC(=O)[C@H](C)NC(=O)[C@H](CCCNC(=N)N)NC(=O)[C@H](C)NC(=O)[C@H](CCCNC(=N)N)NC(=O)[C@@H]1CCCN1C(=O)[C@H](CCCNC(=N)N)NC(=O)[C@@H](NC(=O)[C@@H](NC(=O)CNC(=O)[C@H](CC(C)C)NC(=O)[C@@H]1CCCN1C(=O)[C@H](CC(=O)O)NC(=O)[C@H](CO)NC(=O)[C@H](C)NC(=O)[C@H](CCSC)NC(=O)[C@@H]1CCCN1C(C)=O)C(C)C)C(C)C)C(=O)NCCC(=O)N[C@@H](CCCCNC(=O)c1ccc(-c2c3ccc(=[N+](C)C)cc-3oc3cc(N(C)C)ccc23)c(C(=O)[O-])c1)C(N)=O)C(C)C)C(C)C [KB2-TAMRA] (I: Ac-PMASDPLGVVRPRARAK[βAla]K(X1)-NH2 / II: Ac-PMASDPLGVVRPRARA; amide I:17-II:C; N-terminus assumed)
fluorescence after Klotho knock-down by KL siRNA [5]: reduced the fluorescence
fluorescence intensity in CaSki cells relative to HK-2 cells [6]: significantly lower fluorescence intensity
Pearson correlation coefficient (r) for overlap with DAPI [7]: 0.29

From publication PMC10460140 (Angewandte Chemie (International ed. in English), 2023)
